In ChEMBL document CHEMBL4196248, “Callyspongidic Acids: Amphiphilic Diacids from the Tropical Eastern Pacific Sponge Callyspongia cf. californica” (J Nat Prod, 2018) one finds Activity and IC50 data, which are given here for four compounds.

The source made the active and inactive calls. The rule behind the calls is not given here.

For assay [1], the system named is Aspergillus fumigatus. The assay is described as follows: Antimicrobial activity against Aspergillus fumigatus ATCC 46645 at 32 ug/ml measured after 30 hrs by resazurin dye based assay. The format is functional, organism-based. The gist of the method: (§1)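 Whole-cell growth-inhibition panel: Gram-negative E. coli ATCC25922, K. pneumoniae ATCC700603, P. aeruginosa PAO1 and A. baumannii CL5973, plus fungi A. fumigatus ATCC46645 and C. albicans ATCC64124. Method follows earlier-described protocols. Highest concentration tested 32 μg/mL.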

Assay [2] has as its system Escherichia coli. The assay is described as follows: Antimicrobial activity against Escherichia coli ATCC 25922 at 32 ug/ml measured after 20 hrs by spectrophotometric method. In kind it is functional, organism-based. Put shortly: as §1
For assay [3], the system named is Acinetobacter baumannii. The assay is described as follows: Antimicrobial activity against Acinetobacter baumannii CL5973 at 32 ug/ml measured after 20 hrs by spectrophotometric method. In kind it is functional, organism-based. Put shortly:
as §1

Assay [4] concerns Staphylococcus aureus. Put plainly: Antimicrobial activity against methicillin-resistant Staphylococcus aureus MB5393 at 32 ug/ml measured after 20 hrs by spectrophotometric method. The format is functional, organism-based.
The subject of assay [5] is Pseudomonas aeruginosa. Put plainly: Antimicrobial activity against Pseudomonas aeruginosa PAO1 at 32 ug/ml measured after 20 hrs by spectrophotometric method. The format is functional, organism-based. Put shortly:
as §1

Assay [6] deals with Klebsiella pneumoniae. Put plainly: Antimicrobial activity against Klebsiella pneumoniae ATCC 700603 at 32 ug/ml measured after 20 hrs by spectrophotometric method. The format is functional, organism-based. Put shortly:
as §1

A further assay deals with A2058. The assay is described as follows: Cytotoxicity against human A2058 cells measured after 24 hrs by MTT assay. In kind it is functional, cell-based. The conditions noted are these: A2058, 24 h. Put shortly: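 Human-derived A2058 epithelial melanoma cells, run alongside a panel of other human tumour lines by a previously reported protocol; IC50 values derived.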

The test system of assay [7] is Staphylococcus aureus. The assay is described as follows: Antimicrobial activity against methicillin-sensitive Staphylococcus aureus ATCC 29213 at 32 ug/ml measured after 20 hrs by spectrophotometric method. In kind it is functional, organism-based.
Assay [8] relates to Candida albicans. Put plainly: Antimicrobial activity against Candida albicans ATCC 64124 at 32 ug/ml measured after 20 hrs by spectrophotometric method. The format is functional, organism-based. Put shortly: as §1
Assay [9] has as its system Aspergillus fumigatus. The assay is described as follows: Antimicrobial activity against Aspergillus fumigatus ATCC 46645 at 4 ug/ml measured after 30 hrs by resazurin dye based assay. The format is functional, organism-based.
Assay [10] relates to Staphylococcus aureus. Put plainly: Antimicrobial activity against methicillin-resistant Staphylococcus aureus MB5393 at 4 ug/ml measured after 20 hrs by spectrophotometric method. In kind it is functional, organism-based.
The test system of assay [11] is Candida albicans. Put plainly: Antimicrobial activity against Candida albicans ATCC 64124 at 4 ug/ml measured after 20 hrs by spectrophotometric method. In kind it is functional, organism-based.
For assay [12], the system named is Acinetobacter baumannii. Put plainly: Antimicrobial activity against Acinetobacter baumannii CL5973 at 4 ug/ml measured after 20 hrs by spectrophotometric method. In kind it is functional, organism-based.
Assay [13] deals with Klebsiella pneumoniae. Put plainly: Antimicrobial activity against Klebsiella pneumoniae ATCC 700603 at 4 ug/ml measured after 20 hrs by spectrophotometric method. In kind it is functional, organism-based.
The subject of assay [14] is Pseudomonas aeruginosa. The assay is described as follows: Antimicrobial activity against Pseudomonas aeruginosa PAO1 at 4 ug/ml measured after 20 hrs by spectrophotometric method. In kind it is functional, organism-based.
Assay [15] relates to Escherichia coli. The assay is described as follows: Antimicrobial activity against Escherichia coli ATCC 25922 at 4 ug/ml measured after 20 hrs by spectrophotometric method. The format is functional, organism-based.
The subject of assay [16] is Staphylococcus aureus. The assay is described as follows: Antimicrobial activity against methicillin-sensitive Staphylococcus aureus ATCC 29213 at 4 ug/ml measured after 20 hrs by spectrophotometric method. The format is functional, organism-based.

Regarding `CCCCCCCCCC[C@H](C(=O)O)[C@@](O)(Cc1ccc(O)cc1)C(=O)O`, the outcome with Aspergillus fumigatus [1], in the assay with Escherichia coli [2], in the assay with Acinetobacter baumannii [3], in the assay on Staphylococcus aureus [4], in the assay on Pseudomonas aeruginosa [5] and in the assay on Klebsiella pneumoniae [6] was inactive. In addition, the result in the assay on Staphylococcus aureus [7] and with Candida albicans [8] was inactive. Besides, the midpoint of inhibition in the assay on A2058, the IC50, lay at 26 µM.

For `CCCCCCCCCCC[C@H](C(=O)O)[C@@](O)(Cc1ccc(O)cc1)C(=O)O`, the result in the assay with Aspergillus fumigatus [9], with Staphylococcus aureus [10], with Candida albicans [11], in the assay with Acinetobacter baumannii [12], with Klebsiella pneumoniae [13] and in the assay with Pseudomonas aeruginosa [14] was inactive. Besides, the result in the assay with Escherichia coli [15] and in the assay on Staphylococcus aureus [16] was inactive. In addition, the midpoint of inhibition with A2058, the IC50, lay at 3.2 µM.

Take `CCCCCC/C=C\CCCC[C@H](C(=O)O)[C@@](O)(Cc1ccc(O)cc1)C(=O)O`: the result in the assay on Aspergillus fumigatus [1], with Escherichia coli [2], in the assay on Acinetobacter baumannii [3], in the assay with Staphylococcus aureus [4], in the assay on Pseudomonas aeruginosa [5] and in the assay on Klebsiella pneumoniae [6] was inactive. Further, the result in the assay on Staphylococcus aureus [7] and in the assay on Candida albicans [8] was inactive. In addition, the IC50 (in general, the concentration that gives 50% inhibition) in the assay on A2058 is more than 30 µM.

For `CCCCCCCCCCCC[C@H](C(=O)O)[C@@](O)(Cc1ccc(O)cc1)C(=O)O`, the outcome with Aspergillus fumigatus [1], in the assay on Escherichia coli [2], in the assay on Acinetobacter baumannii [3], with Staphylococcus aureus [4], in the assay with Pseudomonas aeruginosa [5] and in the assay with Klebsiella pneumoniae [6] was inactive. For the same compound, the result with Staphylococcus aureus [7] and with Candida albicans [8] was inactive. This compound yielded an IC50 with A2058 of 30 µM.
